Data taken from ChEMBL document CHEMBL1133640, “Structure-activity studies including a Psi(CH(2)-NH) scan of peptide YY (PYY) active site, PYY(22-36), for interaction with rat intestinal PYY receptors: development of analogues with potent in vivo activity in the intestine” (J Med Chem, 2000).
pIC50: −log10 of the molar value. Where a SMILES comes first, the peptide text is derived from it. [ ]: non-standard residue; d: D form. Bip = N[C@@H](Cc1ccc(-c2ccccc2)cc1)C(=O)O

Tests used:
[1] = target: Neuropeptide Y receptor type 2 (Rattus norvegicus, UniProt Q9ERC0); assay: Tested for the affinity for intestinal PYY from rat jejunum by using short circuit current (SCC) method.
[2] = target: Neuropeptide Y receptor type 1 (Homo sapiens, UniProt P25929); assay: Affinity against Neuropeptide Y receptor Y1 in SK-N-MC cell line; format: cell-based
[3] = target: T1, Neuropeptide Y receptor type 2 (Homo sapiens, UniProt P49146); assay: Affinity against Neuropeptide Y receptor Y2 in SK-N-BE2 cell line
T1 sequence (P49146 whole entry): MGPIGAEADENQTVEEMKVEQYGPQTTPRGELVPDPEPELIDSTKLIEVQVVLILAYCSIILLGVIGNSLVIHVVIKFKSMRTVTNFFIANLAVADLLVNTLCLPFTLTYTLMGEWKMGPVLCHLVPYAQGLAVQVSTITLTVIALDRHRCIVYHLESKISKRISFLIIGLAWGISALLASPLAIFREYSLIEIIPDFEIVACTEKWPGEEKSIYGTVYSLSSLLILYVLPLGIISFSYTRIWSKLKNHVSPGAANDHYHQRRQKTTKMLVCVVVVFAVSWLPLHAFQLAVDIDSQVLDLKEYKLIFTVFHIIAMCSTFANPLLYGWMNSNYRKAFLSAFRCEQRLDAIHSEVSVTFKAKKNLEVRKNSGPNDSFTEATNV

Canis familiaris [4] = species: Canis familiaris; assay: Peak proabsorptive effects of intralbuminal Infusion on absorption of water in the ileum of awake dogs bearing ileal and/or Colonic Thiry-Vella Fistulasa; format: functional, organism-based; settings: Canis lupus familiaris
Rattus norvegicus = assay: Tested for in vivo antisecretory potency for inhibiting VIP-induced (30 micro g/kg/h) secretion in isolated jejunum in anesthetized rats.(95% CL); format: functional; settings: read-out: ID50 (the source's name)
How it was run: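 Rats anesthetized, saphenous vein cannulated. Isolated jejunal loop instilled with 2000 μL fluid. At the end the loop is excised, measured and weighed before and after emptying. Net water flux (μL/cm/30 min) = (F-E)2000/L; negative means absorption. 6-8 animals per dose.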

Canis familiaris [5] = species: Canis familiaris; assay: Peak proabsorptive effects of intralbuminal Infusion on absorption of Na+ in the ileum of awake dogs bearing ileal and/or Colonic Thiry-Vella Fistulasa; format: functional, organism-based; settings: Canis lupus familiaris
Canis familiaris [6] = species: Canis familiaris; assay: Peak proabsorptive effects of intralbuminal Infusion on absorption of water in the colon of awake dogs bearing ileal and/or Colonic Thiry-Vella Fistulasa; format: functional, organism-based; settings: Canis lupus familiaris
Canis familiaris [7] = species: Canis familiaris; assay: Peak proabsorptive effects of intralbuminal Infusion on absorption of Cl- in the ileum of awake dogs bearing ileal and/or Colonic Thiry-Vella Fistulasa; format: functional, organism-based; settings: Canis lupus familiaris
Canis familiaris [8] = species: Canis familiaris; assay: Peak proabsorptive effects of intralbuminal Infusion on absorption of Cl- in the colon of awake dogs bearing ileal and/or Colonic Thiry-Vella Fistulasa; format: functional, organism-based; settings: Canis lupus familiaris
Canis familiaris [9] = species: Canis familiaris; assay: Peak proabsorptive effects of intralbuminal Infusion on absorption of Na+ in the colon of awake dogs bearing ileal and/or Colonic Thiry-Vella Fistulasa; format: functional, organism-based; settings: Canis lupus familiaris

Chain of Neuropeptide Y receptor type 1 (P25929 whole entry): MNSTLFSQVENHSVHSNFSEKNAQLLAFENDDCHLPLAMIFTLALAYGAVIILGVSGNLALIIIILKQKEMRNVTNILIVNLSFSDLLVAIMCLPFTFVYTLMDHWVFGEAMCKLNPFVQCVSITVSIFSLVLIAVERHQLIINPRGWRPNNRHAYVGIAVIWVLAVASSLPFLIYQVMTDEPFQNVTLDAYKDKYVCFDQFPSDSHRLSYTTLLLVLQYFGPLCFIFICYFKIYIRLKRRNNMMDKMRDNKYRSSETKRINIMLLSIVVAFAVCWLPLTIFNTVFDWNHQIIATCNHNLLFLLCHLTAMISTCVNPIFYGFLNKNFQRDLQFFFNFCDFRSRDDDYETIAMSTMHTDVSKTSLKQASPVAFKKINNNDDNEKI
Chain of Neuropeptide Y receptor type 2 (Rattus norvegicus, UniProt Q9ERC0) (Q9ERC0 whole entry): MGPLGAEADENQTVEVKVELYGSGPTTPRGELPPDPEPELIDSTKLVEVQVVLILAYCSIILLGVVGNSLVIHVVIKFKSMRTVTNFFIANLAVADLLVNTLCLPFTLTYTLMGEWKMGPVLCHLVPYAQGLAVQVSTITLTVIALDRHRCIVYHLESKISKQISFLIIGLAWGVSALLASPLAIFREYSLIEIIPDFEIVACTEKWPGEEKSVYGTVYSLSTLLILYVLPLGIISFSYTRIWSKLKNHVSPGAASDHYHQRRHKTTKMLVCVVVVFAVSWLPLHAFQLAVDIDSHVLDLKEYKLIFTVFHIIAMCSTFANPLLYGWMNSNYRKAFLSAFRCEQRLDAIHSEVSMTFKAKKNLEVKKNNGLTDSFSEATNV

| Molecule | pIC50 [1] | pIC50 [2] | pIC50 [3] | Absorption (Canis familiaris [4]) | ED50 (Rattus norvegicus) | Absorption (u equiv min-1) (Canis familiaris [5]) | Absorption (Canis familiaris [6]) | Absorption (u equiv min-1) (Canis familiaris [7]) | Absorption (u equiv min-1) (Canis familiaris [8]) | Absorption (u equiv min-1) (Canis familiaris [9]) |
| --- | --- | --- | --- | --- | --- | --- | --- | --- | --- | --- |
| Ac-ASLRHWLNLVTRQRY-NH2 [listing 1 of 2 here] | – | – | – | 725 µL/min | 3.33e-05 µmol/kg | 120 | 503 µL/min | 101 | 77 | 78 |
| Ac-ASLRHWLNLVTRQRY-NH2 [listing 2 of 2 here] | 8.49 | 7.11 | 8.68 | – | – | – | – | – | – | – |
| Ac-ASLRHYLWLVTRQRY-NH2 | 7.00 | 6.12 | 6.80 | – | – | – | – | – | – | – |

Second part, led by results:

| pIC50 [1] | pIC50 [2] | pIC50 [3] | Molecule | Absorption (Canis familiaris [4]) | ED50 (Rattus norvegicus) | Absorption (u equiv min-1) (Canis familiaris [5]) | Absorption (Canis familiaris [6]) | Absorption (u equiv min-1) (Canis familiaris [7]) | Absorption (u equiv min-1) (Canis familiaris [8]) | Absorption (u equiv min-1) (Canis familiaris [9]) |
| --- | --- | --- | --- | --- | --- | --- | --- | --- | --- | --- |
| 8.62 | 6.55 | 7.85 | CC(=O)N[C@@H](C)C(=O)N[C@@H](CO)C(=O)N[C@@H](CC(C)C)C(=O)N[C@@H](CCCN=C(N)N)C(=O)N[C@@H](Cc1c[nH]cn1)C(=O)N[C@@H](Cc1ccc(-c2ccccc2)cc1)C(=O)N[C@@H](CC(C)C)C(=O)N[C@@H](CC(N)=O)C(=O)N[C@@H](CC(C)C)C(=O)N[C@H](C(=O)N[C@H](C(=O)N[C@@H](CCCN=C(N)N)C(=O)N[C@@H](CCC(N)=O)C(=O)N[C@@H](CCCN=C(N)N)C(=O)N[C@@H](Cc1ccc(O)cc1)C(N)=O)[C@@H](C)O)C(C)C (Ac-ASLRH[Bip]LNLVTRQRY-NH2) | – | – | – | – | – | – | – |
| 9.22 | 6.40 | 8.68 | Ac-ASLRHYWNLVTRQRY-NH2 | – | – | – | – | – | – | – |
